# Measured values: ChEMBL document CHEMBL1177840, “Trifluoromethyl-promoted homocamptothecins: synthesis and biological activity” (Eur J Med Chem, 2010)
# Calls of active or inactive are those of the source. The rule behind the calls is not given here.
# Experiments:
# A549 = experiment: Cytotoxicity against human A549 cells after 3 days by MTT assay; settings: A549, 3 days
# LoVo = experiment: Cytotoxicity against human LoVo cells after 3 days by MTT assay
# MDA-MB-435 = experiment: Cytotoxicity against human MDA-MB-435 cells after 3 days by MTT assay; settings: MDA-MB-435, 3 days
# [1] = test system: Lewis lung carcinoma cell line; experiment: Antitumor activity against mouse LLC transplanted in C57BL/6 mouse assessed as tumor growth inhibition at 0.5 mg/kg, ip qd for 5 days; assay type: functional; settings: 120 h, route intraperitoneal
# Outline: (§1)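 Male C57BL/6 mice (18–20 g) received Lewis lung carcinoma cells subcutaneously in the right axilla. Starting 3 days after implantation, they were dosed i.p. once daily for 5 consecutive days; controls received normal saline. Tumors were excised and weighed on day 14 post-implantation. Growth inhibition was calculated from the average tumor weight of the test group versus the control group.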
# [2] = test system: Lewis lung carcinoma cell line; experiment: Antitumor activity against mouse LLC transplanted in C57BL/6 mouse assessed as tumor weight at 0.5 mg/kg, ip qd for 5 days (RVb = 1.8 +/- 0.47 g); assay type: functional; settings: route intraperitoneal
# Outline: as §1
# Mus musculus [3] = experiment: Toxicity in C57BL/6 mouse assessed as body weight at 0.5 mg/kg, ip qd for 5 days ( RVb = 19.06 +/- 1.35 g); assay type: organism-based; set-up: dose 0.5 mg/kg, route intraperitoneal; settings: in vivo, 120 h
# Mus musculus [4] = experiment: Toxicity in C57BL/6 mouse at 0.5 mg/kg, ip qd for 5 days; assay type: organism-based; set-up: dose 0.5 mg/kg, route intraperitoneal; settings: in vivo, 120 h
# [5] = target: T1, Topoisomerase I (Bos taurus) (UniProt Q2HPH0); experiment: Inhibition of calf thymus topoisomerase 1-mediated relaxation of supercoiled pBR322 by agarose gel electrophoresis
# T1 sequence (whole entry): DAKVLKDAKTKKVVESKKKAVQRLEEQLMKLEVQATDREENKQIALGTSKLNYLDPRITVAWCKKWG
# Outline: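 Reactions incubated 15 min at 37 °C, then stopped with SDS (0.5% final). After loading buffer was added, products were separated on 0.8% agarose in TAE buffer for 40 min at 120 V. Gels were stained with ethidium bromide at room temperature and photographed under UV transillumination.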
Structure (SMILES),IC50 (A549),IC50 (LoVo),IC50 (MDA-MB-435),inhibition in vivo at 0.5 mg/kg [1],Activity [2],Activity (Mus musculus [3]),Activity (Mus musculus [4]),inhibition [5]
CCC1(O)CC(=O)OCc2c1cc1n(c2=O)Cc2c-1nc1ccc(O)cc1c2C (centres undefined),9.89 µM,7.09 µM,3.39 µM,,,,,
CCC1(O)CC(=O)OCc2c1cc1n(c2=O)Cc2c-1nc1cccc(OC)c1c2C (centres undefined),10.9 µM,5.47 µM,7.73 µM,23.2%,1.38 g,19.77 g,Non-toxic,
CCC1(O)CC(=O)OCc2c1cc1n(c2=O)Cc2c-1nc1ccc(C(F)(F)F)cc1c2C (centres undefined),> 225 µM,> 225 µM,> 225 µM,,,,,
CCC1(O)CC(=O)OCc2c1cc1n(c2=O)Cc2c-1nc1ccccc1c2C (centres undefined),0.468 µM,1.16 µM,3.88 µM,41.2%,1.06 g,18.8 g,Non-toxic,Active
CCC1(O)CC(=O)OCc2c1cc1n(c2=O)Cc2c-1nc1ccc(OC)cc1c2C (centres undefined),3.52 µM,1.32 µM,2.61 µM,,,,,
CCC1(O)CC(=O)OCc2c1cc1n(c2=O)Cc2c-1nc1ccc(Br)cc1c2C (centres undefined),29.1 µM,2.31 µM,30.9 µM,,,,,
CCC1(O)CC(=O)OCc2c1cc1n(c2=O)Cc2c-1nc1ccc(Br)cc1c2C(F)(F)F (racemic),27.9 µM,13.3 µM,11 µM,,,,,
CCC1(O)CC(=O)OCc2c1cc1n(c2=O)Cc2c-1nc1ccccc1c2C(F)(F)F (racemic),0.313 µM,1.29 µM,2.33 µM,45.6%,0.98 g,19.16 g,Non-toxic,Active
CCC1(O)CC(=O)OCc2c1cc1n(c2=O)Cc2c-1nc1ccc(C(F)(F)F)cc1c2C(F)(F)F (racemic),20.3 µM,22.9 µM,5.32 µM,,,,,
CCC1(O)CC(=O)OCc2c1cc1n(c2=O)Cc2c-1nc1ccc(OC)cc1c2C(F)(F)F (racemic),0.832 µM,14.6 µM,21.4 µM,,,,,
CCC1(O)CC(=O)OCc2c1cc1n(c2=O)Cc2c-1nc1ccc(O)cc1c2C(F)(F)F (racemic),16.2 µM,4.01 µM,11.2 µM,,,,,
CCC1(O)CC(=O)OCc2c1cc1n(c2=O)Cc2c-1nc1cccc(OC)c1c2C(F)(F)F (racemic),5.13 µM,3.43 µM,2.87 µM,,,,,
CC[C@@]1(O)C(=O)OCc2c1cc1n(c2=O)Cc2cc3c(CN(C)C)c(O)ccc3nc2-1 [TOPOTECAN],,,,47.5%,0.94 g,19.24 g,Non-toxic,
